Article PMC11234860 (Chemical Science, 2024)

Columns and labels:
[1] = target: Siglec-9 (Siglec-9d1–d3-Fc) (Homo sapiens, UniProt Q9Y336); experiment: 19F T2 CPMG filtered NMR competitive displacement assay, Siglec-9; format: binding
Outline: (§1)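 Siglec-15 ECD (d1–d2, residues 20–263) fused to mVENUS, or Siglec-9 d1–d3 (residues 18–336) fused to human IgG1 Fc with C-terminal His6. Both transiently expressed in HEK293F and purified by Ni-NTA then SEC. Siglec-9 15 μM or Siglec-15 25 μM, with 10 equiv difluoroacetamide spy, titrated with increasing competitor equivalents. One decoupled 19F CPMG spectrum per sample (200 ms filter) at 600 MHz, 298 K, in 20 mM Tris pH 8, 300 mM NaCl, 10% D2O, with 100 μM TFA reference.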

[2] = target: T1, Siglec-15 (Siglec-15d1–d2-mVENUS) (Homo sapiens, UniProt Q6ZMC9); experiment: 19F T2 CPMG filtered NMR competitive displacement assay, Siglec-15; format: binding
T1 sequence (Q6ZMC9 20-263): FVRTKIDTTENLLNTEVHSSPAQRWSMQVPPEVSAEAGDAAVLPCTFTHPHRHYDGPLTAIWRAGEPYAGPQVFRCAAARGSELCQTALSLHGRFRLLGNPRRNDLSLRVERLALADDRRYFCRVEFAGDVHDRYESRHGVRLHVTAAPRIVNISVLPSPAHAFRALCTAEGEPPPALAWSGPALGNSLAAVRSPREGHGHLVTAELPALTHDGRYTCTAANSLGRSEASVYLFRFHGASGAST
Outline: as §1

[3] = read-out: lower KD limit, semiquantitative, from displacement

Chain of Siglec-9 (Siglec-9d1–d3-Fc) (Q9Y336 18-336): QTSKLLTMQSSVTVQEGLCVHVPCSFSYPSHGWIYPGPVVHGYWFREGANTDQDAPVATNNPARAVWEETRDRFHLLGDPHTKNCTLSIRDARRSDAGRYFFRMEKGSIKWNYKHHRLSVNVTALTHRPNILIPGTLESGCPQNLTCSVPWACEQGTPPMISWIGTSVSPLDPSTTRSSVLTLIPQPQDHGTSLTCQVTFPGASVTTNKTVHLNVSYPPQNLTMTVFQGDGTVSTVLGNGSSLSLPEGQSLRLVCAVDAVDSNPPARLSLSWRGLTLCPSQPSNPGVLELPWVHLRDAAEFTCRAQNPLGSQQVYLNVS

For “6′-sialyl N-acetyl-D-lactosamine aminoethylglycoside [α2,6SLN]”, the “displacement of the spy molecule” value ([1]; 320 equivalents of competitor, Siglec-9 15 μM + 10 equiv diF α2,6SLN) was 21%, the Kd [1, 3] was ≥ 3 mM and the “displacement of the spy molecule” value ([2]; 300 equivalents of competitor, Siglec-15 25 μM + 10 equiv diF α2,6SLN) was 22%. The Kd [2, 3] was ≥ 5 mM.
